Laboratory results published in ChEMBL document CHEMBL4834471 (J Med Chem, 2021).
Calls of active or inactive are those of the source. The calls are words filed in the database; no cut-off is given here.

Assays:
Mus musculus [1] = test: Antiinflammatory activity in zymosan-induced CD-1 mouse peritonitis model assessed as reduction in LTB4 level at 10 mg/kg, ip preincubated with compound for 30 mins followed by zymosan addition and measured after 4 hrs by ELISA; assay type: functional, organism-based; conditions: time 270.0 min
Method in brief: (§1)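 Zymosan peritonitis with compound 10 mg/kg i.p. Vascular permeability assessed at 30 min after zymosan. Exudate LTB4 (ELISA) and peritoneal immune cell infiltration assessed at 4 h. Two-tailed unpaired t-test of log data.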

HepaRG = test: Induction of CYP3A4 expression in human HepaRG cells at 0.1 to 10 uM incubated for 48 hrs by fluorescence based assay; assay type: functional, cell-based; conditions: dose 0.1-10 µM
Method in brief: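 Differentiated HepaRG cells treated for 48 h; CYP3A4-expressing cells visualized by fluorescence imaging at 20× magnification; n = 3 independent experiments, with n = 9 for untreated cells.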

[2] = target: T1, Polyunsaturated fatty acid lipoxygenase ALOX12 (Homo sapiens) (UniProt P18054); test: Inhibition of 12-LOX in human PMNL assessed as reduction in 12-LOX product formation at 10 uM treated with AA and A23187 by RP-HPLC method; assay type: tissue-based
T1 sequence (whole entry): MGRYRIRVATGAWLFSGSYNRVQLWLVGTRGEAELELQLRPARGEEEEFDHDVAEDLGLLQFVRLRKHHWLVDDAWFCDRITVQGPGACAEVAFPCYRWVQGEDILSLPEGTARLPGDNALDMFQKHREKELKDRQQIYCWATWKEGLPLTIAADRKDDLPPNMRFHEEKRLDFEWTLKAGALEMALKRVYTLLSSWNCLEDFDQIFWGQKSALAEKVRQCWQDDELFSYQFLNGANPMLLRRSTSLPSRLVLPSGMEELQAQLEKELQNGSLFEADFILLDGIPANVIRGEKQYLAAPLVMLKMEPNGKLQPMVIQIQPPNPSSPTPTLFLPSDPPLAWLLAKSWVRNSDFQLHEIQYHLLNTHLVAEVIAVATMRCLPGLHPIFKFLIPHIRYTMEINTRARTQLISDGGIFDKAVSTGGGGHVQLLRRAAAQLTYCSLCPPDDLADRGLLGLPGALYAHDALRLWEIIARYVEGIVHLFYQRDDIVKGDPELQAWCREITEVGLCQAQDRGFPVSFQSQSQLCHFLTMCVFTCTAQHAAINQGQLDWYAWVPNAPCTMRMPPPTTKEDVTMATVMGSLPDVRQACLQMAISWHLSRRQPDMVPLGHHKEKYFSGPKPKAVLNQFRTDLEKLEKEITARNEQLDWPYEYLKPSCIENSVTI

Mus musculus [3] = test: Antiinflammatory activity in zymosan-induced CD-1 mouse peritonitis model assessed as reduction in LTC4 level at 3 mg/kg, po preincubated with compound for 60 mins followed by zymosan addition and measured after 30 mins by ELISA; assay type: functional, organism-based; conditions: time 90.0 min
Method in brief: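 Oral dosing at 3 mg/kg in zymosan-induced peritonitis; mice killed 30 min after zymosan; LTC4 in peritoneal exudate measured by ELISA; two-tailed unpaired t-test of log data.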

Mus musculus [4] = test: Antiinflammatory activity in zymosan-induced CD-1 mouse peritonitis model assessed as reduction in LOX derived metabolites at 10 mg/kg, po preincubated with compound for 60 mins followed by zymosan addition and measured after 30 mins; assay type: functional, organism-based; conditions: time 90.0 min
Method in brief: (§2)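 Oral dosing at 10 mg/kg in zymosan peritonitis; mice killed 30 min after zymosan. Peritoneal exudate lipid mediators and fatty acids profiled by UPLC-MS/MS, with LTC4 measured by ELISA; results expressed as fold change versus vehicle.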

Mus musculus [5] = test: Antiinflammatory activity in zymosan-induced CD-1 mouse peritonitis model assessed as reduction in vascular permeability at 10 mg/kg, ip preincubated with compound for 30 mins followed by zymosan addition and measured after 30 mins; assay type: functional, organism-based; conditions: time 60.0 min; method in brief: as §1
[6] = target: T2, Prostaglandin G/H synthase 1 (Ovis aries) (UniProt P05979); test: Inhibition of ovine COX-1 assessed as reduction in 12-HHT formation at 10 uM using arachidonic acid as substrate preincubated for 6 mins followed by substrate addition by RPL-HPLC method
T2 sequence (whole entry): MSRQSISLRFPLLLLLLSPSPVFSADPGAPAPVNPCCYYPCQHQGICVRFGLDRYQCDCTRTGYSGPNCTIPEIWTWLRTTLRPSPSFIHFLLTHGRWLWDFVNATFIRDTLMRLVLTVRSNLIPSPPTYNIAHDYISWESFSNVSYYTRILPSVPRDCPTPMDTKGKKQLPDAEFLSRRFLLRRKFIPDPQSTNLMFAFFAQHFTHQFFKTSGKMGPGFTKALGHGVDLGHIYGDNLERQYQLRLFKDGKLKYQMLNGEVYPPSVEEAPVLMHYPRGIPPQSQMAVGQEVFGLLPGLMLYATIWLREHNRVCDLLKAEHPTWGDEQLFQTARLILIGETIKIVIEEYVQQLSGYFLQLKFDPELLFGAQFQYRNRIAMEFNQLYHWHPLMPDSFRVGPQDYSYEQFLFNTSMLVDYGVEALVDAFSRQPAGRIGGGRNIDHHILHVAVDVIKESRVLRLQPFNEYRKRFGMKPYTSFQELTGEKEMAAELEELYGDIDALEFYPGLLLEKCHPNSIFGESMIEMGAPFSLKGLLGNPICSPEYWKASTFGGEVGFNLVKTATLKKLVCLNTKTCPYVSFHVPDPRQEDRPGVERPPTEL

Mus musculus [7] = test: Antiinflammatory activity in zymosan-induced CD-1 mouse peritonitis model assessed as increase in RvE3 levels at 10 mg/kg, po preincubated with compound for 60 mins followed by zymosan addition and measured after 30 mins by UPLC-MS/MS analysis; assay type: functional, organism-based; conditions: time 90.0 min; method in brief: as §2
[8] = Drug metabolism in human liver-on-chip assessed as compound oxidization at 12a' or 13' of omega-carboxylic acid incubated for 48 hrs by UPLC-MS/MS anlaysis; assay type: ADME, tissue-based
Method in brief: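 Liver-on-chip built from differentiated HepaRG cells (hepatocyte-like and biliary-like) with a HUVEC endothelial layer. Loaded with compound at 1 μM and incubated 48 h; compound and metabolites quantified from extracted chromatograms; n = 3 independent experiments.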

## C/C(=C\CC/C(C)=C/CC[C@]1(C)CCc2c(C)c(O)c(C)c(C)c2O1)CCC=C(CO)CO
Mus musculus [1]
  Activity: Active
HepaRG
  Activity: inactive
[2]
  inhibition: inactive
Mus musculus [3]
  Activity: Active
Mus musculus [4]
  Activity: Active
Mus musculus [5]
  Activity: Active
[6]
  inhibition: inactive
Mus musculus [7]
  Activity: Active
[8]
  Drug metabolism: Metabolite_Detected
